# In the library only some 2.3% were active in any assay of this set; here they are far more common.
# SR-BI uptake up = activators of SR-BI mediated HDL lipid uptake. CHO ldlA[mSR-BI] cells, DiI-HDL uptake fluorescence, 3 h; 100 = double the neutral-control signal. activation, % at 12.5 µM. 0.096% of 320,000 active;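 active means mean replicate activation of at least 60% and every replicate at or above 60%; inconclusive means mean or all-replicate condition met, but not both; inactive means mean below 60% and not all replicates reaching 60%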;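 further: 0% = median plate neutral-control signal and 100% = twice that signal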
#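 Material: SR-BI-overexpressing, LDLR-lacking CHO cells; schedule: compound exposure 3 h, 37 °C; reagent: DiI-labelled HDL at 10 µg/mL final; technique: bottom-read fluorescence, 550/595 nm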
# SR-BI DiI inh = blocks mouse SR-BI lipid uptake from DiI-HDL; Q61009; ldlA[mSR-BI] CHO cells, DiI-HDL uptake fluorescence, 3 h; inhibition, % at 12.5 µM; 0.96% of 320,000 active;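 active means mean replicate inhibition of at least 70% and a set share of replicates each scoring 70 or more; inconclusive means meets just one of the two criteria; inactive means fails both criteria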;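 further: 0% = median of neutral control wells and 100% = median of positive control wells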
# CAL PDZ FP-1 = human CAL PDZ-peptide interaction inhibition; Q9HD26; purified CAL PDZ, TMR-peptide fluorescence polarization, 1 h; inhibition, % at 20 µM; 0.02% of 330,000 active; AID 504414;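 active means highest replicate inhibition of at least 40%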;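 further: plate controls were DMSO neutral control wells for no effect and unlabeled competitor peptide control wells for full effect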
#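 Control set: unlabelled peptide and DMSO controls / Material: purified CerCALP PDZ construct / Timing: 1 h incubation at room temperature before polarization reading / Doses: 20 µM, one dose / Detection: fluorescence polarization (mP)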
# CAL PDZ FP-2 = CAL PDZ (human) peptide binding inhibition. purified CAL PDZ, TMR-peptide fluorescence polarization, 1 h. inhibition, % at 24.9 µM. 0.92% of 300,000 active. AID 602252;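 active means mean inhibition of at least 30% with at least half of replicates also reaching 30%; inconclusive means no clear call, values can overlap the other calls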;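 further: 0% = DMSO neutral control and 100% = excess unlabeled competitor peptide PRC23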
# ATG4B inh = ATG4B (human) cysteine protease inhibition; Q9Y4P1; ATG4B cleavage of LC3-PLA2, NBD-HPC fluorescence, 1 h; inhibition, % at 8.33 µM; 0.51% of 340,000 active; in the data active means inhibition above about 40%
# Target sequence (Q9Y4P1 whole entry, looked up): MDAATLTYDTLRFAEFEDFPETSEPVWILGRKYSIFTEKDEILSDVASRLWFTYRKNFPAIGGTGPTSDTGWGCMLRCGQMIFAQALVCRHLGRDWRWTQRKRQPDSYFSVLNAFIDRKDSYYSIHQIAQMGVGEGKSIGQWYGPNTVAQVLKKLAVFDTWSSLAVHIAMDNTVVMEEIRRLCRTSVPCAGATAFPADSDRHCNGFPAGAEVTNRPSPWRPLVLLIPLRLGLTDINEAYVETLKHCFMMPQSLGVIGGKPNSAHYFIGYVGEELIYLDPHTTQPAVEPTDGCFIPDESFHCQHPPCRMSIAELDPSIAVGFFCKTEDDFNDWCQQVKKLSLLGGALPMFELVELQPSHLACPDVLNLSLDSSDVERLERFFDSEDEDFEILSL
# * hit, by the source's call; ? = inconclusive; nt = not tested or not shown.
SMILES,SR-BI uptake up,SR-BI DiI inh,CAL PDZ FP-1,CAL PDZ FP-2,ATG4B inh
O=[N+]([O-])c1cccc(CP(=O)(c2ccccc2)c2ccccc2)c1,-6.8,6.8,0.1,60.2*,-11.7
Cc1cc(C(=O)NNC(=O)c2ccc(C(F)(F)F)cc2)no1,-6.8,6.8,-0.1,59.6*,0.8
COc1cc(OC)cc(C(=O)Nc2cccc(N3CCCC3)c2)c1,-87.0,87.0*,-2.4,-3.1,-0.3
Cc1[nH]c2ccccc2c1N=Nc1ccc(F)cc1,-83.1,83.1*,-2.2,-5.4,4.1
CCOc1ccc(NC(=O)CN2CCN(CC(=O)Nc3ccc(F)cc3)CC2)cc1,-53.0,53.0,-0.8,-10.7,-6.3
O=C(C=Cc1ccc2c(c1)OCO2)OCC=Cc1ccc2c(c1)OCO2,14.1,-14.1,0.6,53.5*,1.2
Cc1ccsc1CN(C)C(=O)c1ccc(Oc2ccccc2)cc1,nt,nt,-3.9,nt,18.9
CC(C)N=C(N)N=C(N)Nc1ccc(Cl)cc1,6.6,-6.6,-0.9,-1.0,9.0
N#C/C(=C/C1=C(N2CCOCC2)C(=C/c2ccc(Cl)cc2)/CC1)C(=O)Nc1ccccc1F,-48.4,48.4,-0.6,nt,-6.3
CC(C)Oc1ccccc1NC(=O)CSc1nccn1C,nt,nt,-1.7,nt,-0.3
Cc1cccc(NC(=O)C2CCN(S(=O)(=O)c3c(C)c(C)cc(C)c3C)CC2)n1,-72.8,72.8*,-3.3,2.0,-12.9
CCNc1nc(ON=C(C)C)nc(N(C)C)n1,64.1*,-64.1,-3.9,-4.1,-7.7
COc1ccc(-c2cc3cc(OC)c(OC)cc3cn2)cc1,-79.1,79.1*,-8.2,-10.7,-12.7
Cc1cc([N+](=O)[O-])nn1CCCC(=O)Nc1ccc2c(c1)OCO2,8.8,-8.8,0.6,nt,-0.3
COC(=O)c1ccccc1CSc1nsc(/C=C/N(C)C)c1C#N,-101.2,101.2*,-0.8,-11.4,25.9
COC(=O)C1OC(OC2CC[C@]3(C)C(CC[C@@]4(C)[C@@H]3CC=C3[C@@H]5CC(C)(C)CC[C@]5(C(=O)OC5OC(CO)C(O)C(O)C5O)CC[C@]34C)C2(C)C)C(O)C(O)C1O[C@H]1OCC(O)C(O)C1O (some centres not stated),119.1*,-119.0,-0.7,-0.5,nt
COc1cc2c(cc1NC(=S)Nc1cccc(C(F)(F)F)c1)oc1ccccc12,-75.4,75.4*,-1.9,-2.4,6.5
COc1cccc(/C=C2\SC(=S)N(CCCC(=O)N3CCCCC3CCO)C2=O)c1 (configuration not stated),-6.9,6.9,-0.2,88.0*,-9.3
CCC(C)NC(=O)CC(c1ccccc1)c1cc(C)ccc1O (configuration not stated),-1.9,1.9,-0.7,33.9*,-6.6
Cn1cc(S(=O)(=O)Nc2cccc3ccccc23)c(=O)n(C)c1=O,26.8,-26.8,-2.5,-2.0,3.9
COc1ccc(/C=N\NC(=O)c2ccccc2Br)cc1COc1ccc(F)cc1,-79.3,79.3*,-2.6,-1.1,3.8
O=C(CN(Cc1ccco1)C(=O)c1cccc(F)c1)Nc1ccccc1C(F)(F)F,-5.4,5.4,-0.7,nt,-4.0
COC(=O)c1[nH]c2cc(OC)c(OC)cc2c1/C=N/Nc1ccccc1,-121.4,121.5*,-0.7,4.8,-17.2
Cc1nc(SCC(=O)Nc2ccc(CN3CCCC3)cc2)c2c(C)c(C)sc2n1,-8.3,8.3,-4.4,-2.9,-3.0
CN1CCN(C(=O)c2cc([N+](=O)[O-])ccc2Cl)CC1,1.3,-1.3,0.0,8.5,-1.4
SMILES,SR-BI uptake up,SR-BI DiI inh,CAL PDZ FP-1,CAL PDZ FP-2,ATG4B inh
O=C(Nc1ccccc1)C1=C(N2CCOCC2)/C(=C/c2cccnc2)CC1,-35.8,35.8,-0.8,1.8,-0.8
O=C(CSc1nnc(-c2cccc(Br)c2)o1)N1CCOCC1,-10.2,10.2,-0.3,-3.0,-1.5
CCOc1ccccc1/C=N/NC(=O)c1cccc(S(=O)(=O)N(CC)CC)c1,-77.1,77.1*,-1.3,nt,-5.7
O=C(Nc1ncc(Cc2cccc(Cl)c2Cl)s1)c1ccc([N+](=O)[O-])cc1,-66.0,66.0,-1.7,-4.4,8.4
CCCn1c(SC(C)C(=O)NC2CC2)nnc1-c1ccncc1 (configuration not stated),30.4,-30.4,-0.5,-2.2,-3.7
CC(O)c1cccc(-c2ccc(CN3C[C@]4(CO)O[C@@H](CO)C[C@@H]4S3(=O)=O)cc2)c1 (some centres not stated),-25.3,25.3,-1.5,42.2*,nt
COc1ccc(/C=C2/SC(=S)N(CCCC(=O)Nc3ccc(O)cc3)C2=O)cc1,6.0,-6.0,-0.5,46.1*,-6.7
CSc1cc(SC)ncn1,9.4,-9.4,-1.0,0.1,2.4

# Assay outcomes (PubChem)
